Data set [1] is described as follows: […] CHIKV LS3 infected in African green monkey Vero E6 cells assessed as reduction in virus-induced cytopathic effect measured after 96 hrs post-infection by MTS assay. Particulars: Chikungunya virus, LS3, Vero C1008, 96 h. For orientation: Protection from cytopathic effect is a common read-out in antiviral testing.
Data set [2] is described as follows: Selectivity index, ratio of CC50 for African green monkey Vero E6 cells to EC50 for inhibition of RNA-dependent RNA polymerase in SARS-CoV Frankfurt1 infected in African green monkey Vero E6 cells assessed as reduction in virus-induced cytopathic effect. It is filed as toxicity, Vero C1008. The note with it: read-out: Ratio CC50/EC50.
The nature of data set [3]: […]. Further details: species or system SARS coronavirus Frankfurt 1. Particulars: Severe acute respiratory syndrome-related coronavirus, Vero C1008, 72 h.
The nature of data set [4]: […]. Particulars: Middle East respiratory syndrome-related coronavirus, EMC/2012, Vero, 72 h. In kind it is cell-based.
Data set [5] is described as follows: Selectivity index, ratio of CC50 for African green monkey Vero E6 cells to EC50 for inhibition of RNA-dependent RNA polymerase in CHIKV LS3 infected in African green monkey Vero E6 cells assessed as reduction in virus-induced cytopathic effect. In kind it is toxicity, Vero C1008. Particulars: read-out: Ratio CC50/EC50. Put shortly: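 Vero E6 cells (5000/well) were infected with CHIKV at MOI 0.005 in EMEM/25 mM HEPES/2% FCS containing compound. CPE was read by MTS at 96 hpi (A495, relative to uninfected). Uninfected cells were tested in parallel for CC50. Eight concentrations, quadruplicate; EC50 and CC50 by nonlinear regression; SI = CC50/EC50.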

Data set [6] has as its system Vero. Description: Cytotoxicity against African green monkey Vero cells assessed as reduction in cell viability measured after 72 hrs by MTS assay. In kind it is cell-based. Particulars: chlorocebus sabaeus. The method, boiled down:
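Uninfected Vero cells (20 000/well) were incubated with compound for 72 h, alongside MERS-CoV assays. Viability by MTS for 2–2.5 h, formaldehyde fixation, then A495 relative to untreated controls. Eight concentrations, quadruplicate; CC50 from nonlinear regression.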
For orientation: Tetrazolium assays rely on reduction of a dye to a coloured formazan, in cell work by metabolically active cells.

The target in data set [7] is Adenosylhomocysteinase (Homo sapiens, UniProt P23526). Description: Inhibition of human placental SAH hydrolase expressed in Escherichia coli JM109 using SAH as substrate preincubated for 10 mins followed by SAH addition and measured after 20 mins by […] reagent-based spectrophotometric method.
Sequence of Adenosylhomocysteinase (P23526 whole entry): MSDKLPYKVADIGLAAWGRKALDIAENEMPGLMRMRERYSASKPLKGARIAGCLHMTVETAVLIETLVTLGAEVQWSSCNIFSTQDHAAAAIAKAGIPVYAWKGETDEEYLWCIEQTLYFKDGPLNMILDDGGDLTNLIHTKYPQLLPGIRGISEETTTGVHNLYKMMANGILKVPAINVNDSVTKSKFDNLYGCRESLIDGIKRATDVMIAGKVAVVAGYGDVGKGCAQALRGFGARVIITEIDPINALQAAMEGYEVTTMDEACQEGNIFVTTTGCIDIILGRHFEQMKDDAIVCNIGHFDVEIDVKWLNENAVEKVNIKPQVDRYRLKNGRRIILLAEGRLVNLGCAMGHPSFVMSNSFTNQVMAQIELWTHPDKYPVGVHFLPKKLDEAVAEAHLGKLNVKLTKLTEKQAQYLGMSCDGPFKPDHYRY
Data set [8] is described as follows: Selectivity index, ratio of CC50 for African green monkey Vero cells to EC50 for inhibition of RNA-dependent RNA polymerase in ZIKV SL0612 infected in African green monkey Vero cells assessed as reduction in virus-induced cytopathic effect. The note with it: read-out: Ratio CC50/EC50. It is filed as toxicity. Put shortly: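 Vero CCL81 cells (5000/well) received ZIKV at MOI 0.05 in compound-containing infection medium. MTS was read at 96 hpi (A495, relative to uninfected), with uninfected cells run in parallel for CC50. Eight concentrations, quadruplicate; nonlinear regression; SI = CC50/EC50.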

Data set [9] in a line: (§1) Cytotoxicity against African green monkey Vero E6 cells assessed as reduction in cell viability measured after 72 hrs by MTS assay. The note with it: chlorocebus sabaeus, Vero E6 cells (Vero C1008). In kind it is cell-based, Vero C1008. Put shortly:
(§2)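 Uninfected Vero E6 cells (10 000/well) were exposed to compound for 72 h, in parallel with SARS-CoV CPE assays. Eight concentrations in quadruplicate; CC50 by nonlinear regression.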

Data set [10] relates to Vero. In words: Cytotoxicity against African green monkey Vero cells assessed as reduction in cell viability measured after 96 hrs by MTS assay. The note with it: chlorocebus sabaeus. In kind it is cell-based. Put shortly:
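Uninfected Vero CCL81 cells (5000/well) were treated for 96 h in parallel with ZIKV CPE assays. Eight concentrations, quadruplicate; CC50 by nonlinear regression.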

The subject of data set [11] is Vero C1008. Described as §1. In kind it is cell-based. The note with it: chlorocebus sabaeus, vero c1008, 72 h. The method, boiled down:
as §2

In data set [12] the test system is Middle East respiratory syndrome-related coronavirus. In words: Antiviral activity against MERS-CoV EMC/2012 infected in African green monkey Vero cells assessed as log reduction in virus titre at >0.3 uM measured after 48 hrs viral infection by plaque assay. In kind it is functional.
For data set [13], the system named is SARS-CoV. Description: Antiviral activity against SARS-CoV Frankfurt1 infected in African green monkey Vero E6 cells assessed as log reduction in viral titre at >0.3 uM measured at 48 hrs post infection by plaque assay. It is filed as functional, Severe acute respiratory syndrome-related coronavirus, Frankfurt 1, Vero C1008.
A short description of data set [14]: Selectivity index, ratio of CC50 for African green monkey Vero cells to EC50 for inhibition of RNA-dependent RNA polymerase in MERS-CoV EMC/2012 infected in African green monkey Vero cells assessed as reduction in virus-induced cytopathic effect. It is filed as toxicity. The note with it: read-out: Ratio CC50/EC50.
Data set [15] relates to Zika virus. In words: Antiviral activity against ZIKV SL0612 infected in African green monkey Vero cells assessed as log reduction in viral titre up to 1.5 uM measured at 48 hrs post infection by plaque assay. It is filed as functional. Put shortly: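 Vero E6 cells (7.5 × 10^4/well) adhered overnight in DMEM/8% FCS. ZIKV infection was at MOI 1 for 2 h at 37 °C in EMEM/2% FCS with compound (0–1.5 μM), followed by washing and 48 h in compound-containing medium. Supernatant titre was read by plaque assay on Vero CCL81. Duplicates in two independent experiments (n = 4).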

For data set [16], the system named is Chikungunya virus. Description: Antiviral activity against CHIKV LS3 infected in African green monkey Vero E6 cells assessed as log reduction in viral titer measured after 30 hrs post infection by plaque assay. In kind it is functional, Vero C1008.
Data set [17] can be described thus: Partition coefficient, log P of the compound in liquid/aqueous phase by pH-metric method. Particulars: octanol/water. In kind it is physicochemical.

pEC50, pIC50: −log10 of the molar value.

The pEC50 is −log10 of the EC50, conventionally taken in molar units. Regarding `Nc1ncnc2c1ncn2[C@H]1[C@H](O)[C@H](O)[C@@H](CO)[C@@H]1F`, the pEC50 in data set [1] is 6.28.

One may read the CC50 as the concentration at which the toxic effect on the cells reaches its halfway point. One may read the pIC50 as the IC50 on a negative log10 scale, so that one unit is a factor of ten. `CC(C)OC(=O)[C@H](C)N[P@](=O)(OC[C@@H]1[C@@H](O)[C@@H](O)[C@H](n2cnc3c(N)ncnc32)C1(F)F)Oc1ccccc1`: the selectivity ratio in [2] is above 3.7; in [5], above 6.4; in [8] it was above 14.3. The pEC50 in data set [3] is 5.17; in [4] it was 5.03; in [1], 5.71. The CC50 in data set [6] is above 50 µM; in [10], above 25 µM. In data set [7], this compound gave a pIC50 below 4.00. Besides, in data set [9], the CC50 at 72 h was 12.5 to 25 µM.

For the compound `CC(C)OC(=O)[C@H](C)N[P@](=O)(OC[C@@H]1[C@@H](O)[C@@H](O)[C@H](n2ccc(=O)[nH]c2=O)C1(F)F)Oc1ccccc1`, the values for the pEC50 in data set [3], in [4] and in data set [1] were below 4.00, below 4.30 and below 4.00, respectively. In addition, the CC50 was above 50 µM in data set [6], above 100 µM in data set [11] and above 100 µM in data set [10]. For the same compound, the pIC50 in data set [7] was below 4.00.

For the compound `O=c1ccn([C@H]2[C@H](O)[C@H](O)[C@@H](CO)[C@@H]2F)c(=O)[nH]1`, the pEC50 in data set [3], in [4] and in data set [1] was below 4.00 each time. Also, the CC50 in [6] and in data set [10] was above 100 µM throughout. The same compound had a pIC50 in data set [7] below 4.00.

As to `CNc1ncnc2c1ncn2[C@H]1[C@H](O)[C@H](O)[C@@H](CO)[C@H]1F`, the pEC50 in data set [3] is below 4.00; in data set [4], below 4.30; in data set [1], below 4.00. Besides, the CC50 in data set [6] was above 50 µM; in [11], above 100 µM; in data set [10], above 100 µM. The same compound gave a pIC50 in data set [7] of 5.36.

As to `CNc1ncnc2c1ncn2[C@H]1[C@H](O)[C@H](O)[C@@H](CO)C1(F)F`, the pEC50 in data set [3] is below 4.00; in data set [4], below 4.30; in [1], below 4.00. The CC50 in data set [6] is 12.5 µM; in [11], above 100 µM; in data set [10] it was above 100 µM. This compound showed a pIC50 in [7] of 6.12.

As to `Nc1ncnc2c1ncn2[C@@H]1C[C@H](CO)[C@@H](O)[C@H]1O` [ARISTEROMYCIN], the pEC50 in data set [3] is below 4.30; in data set [4], below 4.30; in data set [1], 6.10. In addition, the results for the CC50 in data set [6] and in data set [10] were 2 µM and 2.4 µM, respectively. Moreover, the CC50 at 72 h in data set [9] lay in the range of 2.4 to 6.3 µM.

Consider `Nc1ccn([C@H]2[C@H](O)[C@H](O)[C@@H](CO)C2(F)F)c(=O)n1`, for which the pEC50 in [3] is below 4.00; in data set [4], below 4.30; in data set [1], below 4.00. Further, the values for the CC50 in data set [6], in data set [11] and in [10] were above 50 µM, above 100 µM and above 100 µM, respectively. Moreover, in data set [7], the pIC50 is below 4.00.

In the case of `O=c1ccn([C@H]2[C@H](O)[C@H](O)[C@@H](CO)C2(F)F)c(=O)[nH]1`, the negative logarithm of the EC50 (pEC50) is below 4.00 in data set [3], below 4.30 in data set [4] and below 4.00 in data set [1]. Also, the CC50 in [6] was above 50 µM; in [11], above 100 µM; in data set [10], above 100 µM. For the same compound, in data set [7], the pIC50 is below 4.00.

The logP is a log measure of how a compound divides between an organic and an aqueous phase. Consider `Nc1ncnc2c1ncn2[C@H]1[C@H](O)[C@H](O)[C@@H](CO)C1(F)F`, for which the FC in data set [12] was 2.5; in data set [13], 1.5; in data set [15], 1; in data set [16], above 2. The selectivity ratio was 11.8 in data set [2], 16 in [14], above 9.6 in data set [5] and above 9.6 in [8]. Besides, the pEC50 in data set [3] is 6.30; in data set [4], 6.70; in data set [1], 6.89. Also, the CC50 is 3.2 µM in data set [6] and above 2.5 µM in data set [10]. For the same compound, the pIC50 in [7] is 5.97. Also, in data set [9], the CC50 at 72 h was in the range of 1.25 to 5.9 µM. In [17], this compound showed a logP of 0.02.

In the case of `O=c1ccn([C@H]2[C@H](O)[C@H](O)[C@@H](CO)[C@H]2F)c(=O)[nH]1`, the pEC50 in data set [3], in data set [4] and in data set [1] was below 4.00 throughout. Besides, in data set [7], the pIC50 was below 4.00. The CC50 in [11] was above 100 µM.

Turning to `Nc1ncnc2c1ncn2[C@H]1[C@H](O)[C@H](O)[C@@H](CO)[C@H]1F`, the pEC50 in data set [4] was 6.70; in data set [1] it was below 4.00. In data set [6], the CC50 was 0.6 µM. For the same compound, in [9], the CC50 at 72 h is above 100 µM.

For the compound `CC(C)OC(=O)[C@H](C)N[P@](=O)(OC[C@@H]1[C@@H](O)[C@@H](O)[C@H](n2ccc(=O)[nH]c2=O)[C@@H]1F)Oc1ccccc1`, the pEC50 in [3] is below 4.00; in data set [4], below 4.30; in data set [1] it was below 4.00. For the same compound, the values for the CC50 in [6], in data set [11] and in data set [10] were above 50 µM, above 100 µM and above 100 µM, respectively. Also, the pIC50 in data set [7] is below 4.00.

On to `Nc1ccn([C@H]2[C@H](O)[C@H](O)[C@@H](CO)[C@H]2F)c(=O)n1`, for which the pEC50 in [3], in [4] and in data set [1] was below 4.00 throughout. The CC50 in data set [6], in [11] and in data set [10] was above 100 µM in each case. The compound further gave a negative-log IC50 (pIC50) in [7] below 4.00.
